# pIC50: −log10 of the molar value.
# How the values were obtained:
# Kv2.1 SP+CC mutant = test: TEVC in Xenopus oocytes, Kv2.1 SP+CC six-fold mutant; format: cell-based
# Method in brief: (§1)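 Stage IV–V X. laevis oocytes cultured at 18 °C for 1–13 d in HEPES-buffered saline, pH 7.4, with gentamycine and pyruvate. Two-electrode voltage clamp in modified ND96 (4 mM KCl, pH 7.5). Currents were evoked by 2-s pulses to +40 mV every 10 s from −80 mV. Compound was taken from a 10 mM DMSO stock.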
# Kv1.5 A503L mutant = test: TEVC in Xenopus oocytes, Kv1.5 A503L mutant; format: cell-based, human; conditions: versus wild-type Kv1.5
# Kv1.5 = conditions: read-out: IC50 for block of Kv1.5; cited from earlier work
# Kv3.1 = conditions: cited from earlier work
# Kv1.3 = conditions: read-out: IC50 for block of Kv1.3; cited from earlier work
# [1] = system: Kv1.1, Kv1.2, Kv1.5 and Kv1.6 versus Kv2.1, Kv3.1 and Kv4.3; test: TEVC in Xenopus oocytes, block of different Kv channels; format: cell-based; conditions: 500 nM Psora-4, +40 mV
# Method in brief: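 Channels expressed in Xenopus oocytes and recorded by two-electrode voltage clamp in modified ND96 (96 mM NaCl, 4 mM KCl, 5 mM HEPES, pH 7.5). Cells were held at −80 mV and stepped to +40 mV for 2 s every 10 s. Test compound was applied at 500 nM from a 10 mM DMSO stock, and block was analysed at +40 mV.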
# Kv1.5 mutant channels = test: TEVC in Xenopus oocytes, Kv1.5 scanning mutants; format: cell-based, human
# Kv2.1 = target: T1, Kv2.1 (Homo sapiens, UniProt Q14721); test: TEVC in Xenopus oocytes, Kv2.1 wild type; format: cell-based; conditions: read-out: IC50 for Kv2.1
# T1 sequence (Q14721 1-858): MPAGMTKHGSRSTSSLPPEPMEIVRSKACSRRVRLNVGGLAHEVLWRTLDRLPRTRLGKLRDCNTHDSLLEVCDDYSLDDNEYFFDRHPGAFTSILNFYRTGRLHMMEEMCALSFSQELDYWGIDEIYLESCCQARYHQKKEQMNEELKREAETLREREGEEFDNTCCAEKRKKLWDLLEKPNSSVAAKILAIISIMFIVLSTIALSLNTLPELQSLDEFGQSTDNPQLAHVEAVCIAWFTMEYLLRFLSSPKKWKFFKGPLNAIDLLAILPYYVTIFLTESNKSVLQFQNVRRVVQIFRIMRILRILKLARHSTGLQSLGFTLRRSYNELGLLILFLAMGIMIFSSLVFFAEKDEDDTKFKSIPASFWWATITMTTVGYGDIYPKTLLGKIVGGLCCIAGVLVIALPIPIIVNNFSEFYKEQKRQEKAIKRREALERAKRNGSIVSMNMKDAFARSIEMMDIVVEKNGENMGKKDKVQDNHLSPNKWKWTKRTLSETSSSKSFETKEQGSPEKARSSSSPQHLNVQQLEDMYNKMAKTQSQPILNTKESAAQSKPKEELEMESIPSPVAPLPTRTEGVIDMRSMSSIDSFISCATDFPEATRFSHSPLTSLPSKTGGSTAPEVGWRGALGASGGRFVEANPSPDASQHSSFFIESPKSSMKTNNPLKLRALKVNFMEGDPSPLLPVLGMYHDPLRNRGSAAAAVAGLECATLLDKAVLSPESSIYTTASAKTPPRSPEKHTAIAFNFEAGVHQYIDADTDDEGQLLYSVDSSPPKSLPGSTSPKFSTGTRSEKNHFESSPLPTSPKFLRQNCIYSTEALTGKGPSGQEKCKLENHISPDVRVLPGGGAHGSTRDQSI
# Method in brief: as §1
# Kv1.5 channels = Kv1.5 channels (Homo sapiens, UniProt P22460); format: cell-based
# Chain of Kv1.5 channels (P22460 whole entry): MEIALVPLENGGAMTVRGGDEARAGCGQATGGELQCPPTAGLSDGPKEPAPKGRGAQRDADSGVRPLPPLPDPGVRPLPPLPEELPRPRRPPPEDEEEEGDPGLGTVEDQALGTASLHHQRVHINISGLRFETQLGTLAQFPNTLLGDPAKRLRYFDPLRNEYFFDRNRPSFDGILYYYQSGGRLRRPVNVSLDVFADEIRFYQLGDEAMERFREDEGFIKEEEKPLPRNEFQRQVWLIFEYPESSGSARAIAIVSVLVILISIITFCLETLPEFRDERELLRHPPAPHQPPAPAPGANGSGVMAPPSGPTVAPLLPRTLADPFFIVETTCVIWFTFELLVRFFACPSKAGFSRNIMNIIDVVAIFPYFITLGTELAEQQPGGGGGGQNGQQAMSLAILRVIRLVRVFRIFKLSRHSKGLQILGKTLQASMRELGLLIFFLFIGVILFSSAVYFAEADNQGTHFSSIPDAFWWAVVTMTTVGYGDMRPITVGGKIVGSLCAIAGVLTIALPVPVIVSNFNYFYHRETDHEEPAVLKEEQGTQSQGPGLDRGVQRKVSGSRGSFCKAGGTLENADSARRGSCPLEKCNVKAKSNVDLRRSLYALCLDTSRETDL
structure (smiles),measurement,setting,value
O=c1ccc2c(OCCCCc3ccccc3)c3ccoc3cc2o1 [Psora-4],Hill coefficient for Kv2.1 SP+CC,Kv2.1 SP+CC mutant,[…]
same,pIC50,"Kv2.1 SP+CC mutant; read-out: IC50 for Kv2.1 SP+CC, six-fold mutant",6.24
same,increase of IC50 for A503L mutant,Kv1.5 A503L mutant,~100 fold
same,block of other K+ channels including Kv3.1,Kv3.1,micromolar range
same,"sensitivity of Kv1 subfamily members versus Kv2.1, Kv3.1 and Kv4.3",[1],much more sensitive
same,"increase of IC50 by S4, S4-S5 linker and S5 mutations",Kv1.5 mutant channels; side-pocket hits versus wild-type Kv1.5,up to 276 fold
same,pIC50,Kv2.1,~5.41
CCCCN1CCCCC1C(=O)Nc1c(C)cccc1C (centres unmarked) [bupivacaine],inhibition of S4 and S4-S5 linker mutants,"Kv1.5 mutant channels; control pore blocker, side-pocket mutants",None of the mutations in the S4 segment or the S4–S5 linker reduced bupivacaine inhibition
"CC[N+](CC)(CC)CC [TEA, tetraethyl-ammonium]",effect on inhibition by 100 nM Psora-4,Kv1.5 channels,prevented the otherwise complete inhibition
same,effect on kinetics of Psora-4 block,Kv1.5 channels,slowed the kinetics of block
"CCCCC[N+](CCCCC)(CCCCC)CCCCC [TPA, tetrapentyl-ammonium]",competition with Psora-4 in the central cavity,"Kv1.5 channels; TPA pre-applied, same conditions as TEA",no apparent competition

# Source: article PMC4539245 (Nature chemical biology, 2013)
